From ChEMBL document CHEMBL5724801, “EUbOPEN Chemogenomics Library - Multiplex” (2024)
Values joined by “and” are separate entries in the source; they are usually repeats but may differ in a detail not shown here. Equal values may be shown once.

Columns and labels:
Type in all cases: toxicity, cell-based
[1] = tested on: HEK-293T; experiment: Multiplex assay against HEK293T; conditions: human
Method in brief: (§1)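 Cells stained live at seeding with Hoechst33342, BioTracker Green Microtubule Cytoskeleton Dye, MitoTracker Red and Annexin V Alexa Fluor 680 were imaged on a CQ1 microscope at 37°C and 5% CO2 after compound addition. Their classification by CellPathfinder machine-learning gating ran from Hoechst high-intensity objects versus normal cells, to healthy, pyknosed or fragmented nuclei among normal cells, to mitotic or apoptotic among pyknosed cells. Tubulin, mitochondrial-mass and membrane-permeability phenotypes are per cents of healthy-nucleus cells.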

[2] = tested on: Fibroblast; experiment: Multiplex assay against human fibroblast; method in brief: as §1
[3] = tested on: U2OS; experiment: Multiplex assay against U2OS; conditions: human; method in brief: as §1
[4] = 12 h, 1 µM, compound concentration 1 uM
[5] = 12 h, 10 µM, compound concentration 10 uM
[6] = 24 h, 1 µM, compound concentration 1 uM
[7] = 24 h, 10 µM, compound concentration 10 uM
[8] = 48 h, 1 µM, compound concentration 1 uM
[9] = 48 h, 10 µM, compound concentration 10 uM

Compound: Cc1ccc(/C(=C\CN2CCCC2)c2ccccn2)cc1 [TRIPROLIDINE]
- Population Apoptotic (%) [1, 4]: 34% and 50%
- Population Fragmented Nuclei (%) [1, 4]: 6% and 3%
- Population Healthy Nuclei (%) [1, 4]: 83% and 84%
- Population Hoechst High Intensity Objects (%) [1, 4]: 7% and 5%
- Population Membrane Permeable-Phenotype (%) [1, 4]: 0%
- Population Mitochondria Different-Phenotype (%) [1, 4]: 45% and 55%
- Population Mitotic Cells (%) [1, 4]: 65% and 50%
- Population Normal (%) [1, 4]: 92% and 94%
- Population Pyknosed Nuclei (%) [1, 4]: 9% and 11%
- Population Tubulin-Different-Phenotype (%) [1, 4]: 24% and 17%
- Total Cell Count [1, 4]: 424 and 446
- Population Apoptotic (%) [1, 5]: 44%
- Population Fragmented Nuclei (%) [1, 5]: 10% and 6%
- Population Healthy Nuclei (%) [1, 5]: 72% and 77%
- Population Hoechst High Intensity Objects (%) [1, 5]: 15% and 8%
- Population Membrane Permeable-Phenotype (%) [1, 5]: 0%
- Population Mitochondria Different-Phenotype (%) [1, 5]: 67% and 74%
- Population Mitotic Cells (%) [1, 5]: 56%
- Population Normal (%) [1, 5]: 84% and 91%
- Population Pyknosed Nuclei (%) [1, 5]: 16% and 15%
- Population Tubulin-Different-Phenotype (%) [1, 5]: 53% and 45%
- Total Cell Count [1, 5]: 368 and 344
- Population Apoptotic (%) [1, 6]: 30%
- Population Fragmented Nuclei (%) [1, 6]: 10% and 9%
- Population Healthy Nuclei (%) [1, 6]: 78% and 82%
- Population Hoechst High Intensity Objects (%) [1, 6]: 3% and 7%
- Population Membrane Permeable-Phenotype (%) [1, 6]: 0%
- Population Mitochondria Different-Phenotype (%) [1, 6]: 27% and 34%
- Population Mitotic Cells (%) [1, 6]: 70% and 69%
- Population Normal (%) [1, 6]: 96% and 92%
- Population Pyknosed Nuclei (%) [1, 6]: 10% and 7%
- Population Tubulin-Different-Phenotype (%) [1, 6]: 18% and 9%
- Total Cell Count [1, 6]: 574 and 541
- Population Apoptotic (%) [1, 7]: 36% and 27%
- Population Fragmented Nuclei (%) [1, 7]: 8% and 9%
- Population Healthy Nuclei (%) [1, 7]: 78% and 80%
- Population Hoechst High Intensity Objects (%) [1, 7]: 9% and 4%
- Population Membrane Permeable-Phenotype (%) [1, 7]: 0%
- Population Mitochondria Different-Phenotype (%) [1, 7]: 55% and 54%
- Population Mitotic Cells (%) [1, 7]: 63% and 72%
- Population Normal (%) [1, 7]: 90% and 95%
- Population Pyknosed Nuclei (%) [1, 7]: 13% and 10%
- Population Tubulin-Different-Phenotype (%) [1, 7]: 43% and 26%
- Total Cell Count [1, 7]: 490 and 464
- Population Apoptotic (%) [1, 8]: 16% and 37%
- Population Fragmented Nuclei (%) [1, 8]: 14% and 10%
- Population Healthy Nuclei (%) [1, 8]: 79% and 84%
- Population Hoechst High Intensity Objects (%) [1, 8]: 1% and 3%
- Population Membrane Permeable-Phenotype (%) [1, 8]: 2% and 1%
- Population Mitochondria Different-Phenotype (%) [1, 8]: 17% and 13%
- Population Mitotic Cells (%) [1, 8]: 83% and 62%
- Population Normal (%) [1, 8]: 98% and 96%
- Population Pyknosed Nuclei (%) [1, 8]: 6% and 4%
- Population Tubulin-Different-Phenotype (%) [1, 8]: 11% and 6%
- Total Cell Count [1, 8]: 950 and 837
- Population Apoptotic (%) [1, 9]: 43% and 33%
- Population Fragmented Nuclei (%) [1, 9]: 16% and 13%
- Population Healthy Nuclei (%) [1, 9]: 74% and 78%
- Population Hoechst High Intensity Objects (%) [1, 9]: 6% and 4%
- Population Membrane Permeable-Phenotype (%) [1, 9]: 0% and 1%
- Population Mitochondria Different-Phenotype (%) [1, 9]: 46% and 43%
- Population Mitotic Cells (%) [1, 9]: 56% and 66%
- Population Normal (%) [1, 9]: 93% and 95%
- Population Pyknosed Nuclei (%) [1, 9]: 9% and 7%
- Population Tubulin-Different-Phenotype (%) [1, 9]: 29% and 25%
- Total Cell Count [1, 9]: 674 and 644
- Population Apoptotic (%) [2, 4]: 52% and 41%
- Population Fragmented Nuclei (%) [2, 4]: 17% and 28%
- Population Healthy Nuclei (%) [2, 4]: 64% and 45%
- Population Hoechst High Intensity Objects (%) [2, 4]: 3% and 4%
- Population Membrane Permeable-Phenotype (%) [2, 4]: 0% and 1%
- Population Mitochondria Different-Phenotype (%) [2, 4]: 9%
- Population Mitotic Cells (%) [2, 4]: 47% and 58%
- Population Normal (%) [2, 4]: 96% and 95%
- Population Pyknosed Nuclei (%) [2, 4]: 18% and 25%
- Population Tubulin-Different-Phenotype (%) [2, 4]: 29% and 60%
- Total Cell Count [2, 4]: 119 and 127
- Population Apoptotic (%) [2, 5]: 57% and 50%
- Population Fragmented Nuclei (%) [2, 5]: 14% and 26%
- Population Healthy Nuclei (%) [2, 5]: 64% and 52%
- Population Hoechst High Intensity Objects (%) [2, 5]: 2%
- Population Membrane Permeable-Phenotype (%) [2, 5]: 0% and 9%
- Population Mitochondria Different-Phenotype (%) [2, 5]: 5% and 9%
- Population Mitotic Cells (%) [2, 5]: 42% and 50%
- Population Normal (%) [2, 5]: 97%
- Population Pyknosed Nuclei (%) [2, 5]: 20% and 21%
- Population Tubulin-Different-Phenotype (%) [2, 5]: 44% and 59%
- Total Cell Count [2, 5]: 139 and 141
- Population Apoptotic (%) [2, 6]: 43% and 46%
- Population Fragmented Nuclei (%) [2, 6]: 17% and 29%
- Population Healthy Nuclei (%) [2, 6]: 69% and 43%
- Population Hoechst High Intensity Objects (%) [2, 6]: 4% and 9%
- Population Membrane Permeable-Phenotype (%) [2, 6]: 1% and 6%
- Population Mitochondria Different-Phenotype (%) [2, 6]: 3% and 6%
- Population Mitotic Cells (%) [2, 6]: 56% and 53%
- Population Normal (%) [2, 6]: 95% and 90%
- Population Pyknosed Nuclei (%) [2, 6]: 13% and 27%
- Population Tubulin-Different-Phenotype (%) [2, 6]: 23% and 64%
- Total Cell Count [2, 6]: 128 and 121
- Population Apoptotic (%) [2, 7]: 47% and 58%
- Population Fragmented Nuclei (%) [2, 7]: 15% and 29%
- Population Healthy Nuclei (%) [2, 7]: 68% and 52%
- Population Hoechst High Intensity Objects (%) [2, 7]: 4% and 2%
- Population Membrane Permeable-Phenotype (%) [2, 7]: 0% and 6%
- Population Mitochondria Different-Phenotype (%) [2, 7]: 3% and 12%
- Population Mitotic Cells (%) [2, 7]: 52% and 41%
- Population Normal (%) [2, 7]: 95% and 97%
- Population Pyknosed Nuclei (%) [2, 7]: 15% and 17%
- Population Tubulin-Different-Phenotype (%) [2, 7]: 41% and 62%
- Total Cell Count [2, 7]: 142 and 141
- Population Apoptotic (%) [2, 8]: 54% and 52%
- Population Fragmented Nuclei (%) [2, 8]: 26% and 29%
- Population Healthy Nuclei (%) [2, 8]: 65% and 48%
- Population Hoechst High Intensity Objects (%) [2, 8]: 3% and 7%
- Population Membrane Permeable-Phenotype (%) [2, 8]: 1% and 7%
- Population Mitochondria Different-Phenotype (%) [2, 8]: 2% and 10%
- Population Mitotic Cells (%) [2, 8]: 45% and 48%
- Population Normal (%) [2, 8]: 96% and 92%
- Population Pyknosed Nuclei (%) [2, 8]: 8% and 21%
- Population Tubulin-Different-Phenotype (%) [2, 8]: 31% and 57%
- Total Cell Count [2, 8]: 135 and 124
- Population Apoptotic (%) [2, 9]: 38% and 42%
- Population Fragmented Nuclei (%) [2, 9]: 20% and 32%
- Population Healthy Nuclei (%) [2, 9]: 69% and 56%
- Population Hoechst High Intensity Objects (%) [2, 9]: 7% and 5%
- Population Membrane Permeable-Phenotype (%) [2, 9]: 1% and 5%
- Population Mitochondria Different-Phenotype (%) [2, 9]: 6% and 9%
- Population Mitotic Cells (%) [2, 9]: 61% and 57%
- Population Normal (%) [2, 9]: 92% and 94%
- Population Pyknosed Nuclei (%) [2, 9]: 9% and 10%
- Population Tubulin-Different-Phenotype (%) [2, 9]: 35% and 54%
- Total Cell Count [2, 9]: 142 and 140
- Population Apoptotic (%) [3, 4]: 85%
- Population Fragmented Nuclei (%) [3, 4]: 29% and 18%
- Population Healthy Nuclei (%) [3, 4]: 61% and 70%
- Population Hoechst High Intensity Objects (%) [3, 4]: 2% and 3%
- Population Membrane Permeable-Phenotype (%) [3, 4]: 4% and 6%
- Population Mitochondria Different-Phenotype (%) [3, 4]: 2% and 1%
- Population Mitotic Cells (%) [3, 4]: 15% and 14%
- Population Normal (%) [3, 4]: 97% and 96%
- Population Pyknosed Nuclei (%) [3, 4]: 8% and 11%
- Population Tubulin-Different-Phenotype (%) [3, 4]: 1% and 5%
- Total Cell Count [3, 4]: 244 and 126
- Population Apoptotic (%) [3, 5]: 87% and 75%
- Population Fragmented Nuclei (%) [3, 5]: 25% and 15%
- Population Healthy Nuclei (%) [3, 5]: 64% and 77%
- Population Hoechst High Intensity Objects (%) [3, 5]: 3% and 0%
- Population Membrane Permeable-Phenotype (%) [3, 5]: 29% and 14%
- Population Mitochondria Different-Phenotype (%) [3, 5]: 23% and 18%
- Population Mitotic Cells (%) [3, 5]: 12% and 25%
- Population Normal (%) [3, 5]: 96% and 99%
- Population Pyknosed Nuclei (%) [3, 5]: 9% and 7%
- Population Tubulin-Different-Phenotype (%) [3, 5]: 24% and 15%
- Total Cell Count [3, 5]: 264 and 114
- Population Apoptotic (%) [3, 6]: 89% and 81%
- Population Fragmented Nuclei (%) [3, 6]: 23% and 20%
- Population Healthy Nuclei (%) [3, 6]: 66% and 68%
- Population Hoechst High Intensity Objects (%) [3, 6]: 1% and 4%
- Population Membrane Permeable-Phenotype (%) [3, 6]: 4% and 9%
- Population Mitochondria Different-Phenotype (%) [3, 6]: 3% and 6%
- Population Mitotic Cells (%) [3, 6]: 10% and 18%
- Population Normal (%) [3, 6]: 98% and 96%
- Population Pyknosed Nuclei (%) [3, 6]: 9% and 11%
- Population Tubulin-Different-Phenotype (%) [3, 6]: 2% and 5%
- Total Cell Count [3, 6]: 297 and 150
- Population Apoptotic (%) [3, 7]: 75% and 78%
- Population Fragmented Nuclei (%) [3, 7]: 27% and 19%
- Population Healthy Nuclei (%) [3, 7]: 62% and 70%
- Population Hoechst High Intensity Objects (%) [3, 7]: 2% and 1%
- Population Membrane Permeable-Phenotype (%) [3, 7]: 12% and 11%
- Population Mitochondria Different-Phenotype (%) [3, 7]: 15% and 13%
- Population Mitotic Cells (%) [3, 7]: 24% and 21%
- Population Normal (%) [3, 7]: 97% and 98%
- Population Pyknosed Nuclei (%) [3, 7]: 10% and 9%
- Population Tubulin-Different-Phenotype (%) [3, 7]: 8% and 6%
- Total Cell Count [3, 7]: 320 and 149
- Population Apoptotic (%) [3, 8]: 86% and 76%
- Population Fragmented Nuclei (%) [3, 8]: 17%
- Population Healthy Nuclei (%) [3, 8]: 73% and 75%
- Population Hoechst High Intensity Objects (%) [3, 8]: 2% and 3%
- Population Membrane Permeable-Phenotype (%) [3, 8]: 3% and 5%
- Population Mitochondria Different-Phenotype (%) [3, 8]: 3%
- Population Mitotic Cells (%) [3, 8]: 13% and 23%
- Population Normal (%) [3, 8]: 97% and 96%
- Population Pyknosed Nuclei (%) [3, 8]: 9% and 6%
- Population Tubulin-Different-Phenotype (%) [3, 8]: 3% and 4%
- Total Cell Count [3, 8]: 398 and 209
- Population Apoptotic (%) [3, 9]: 86% and 89%
- Population Fragmented Nuclei (%) [3, 9]: 24% and 15%
- Population Healthy Nuclei (%) [3, 9]: 65% and 74%
- Population Hoechst High Intensity Objects (%) [3, 9]: 2% and 4%
- Population Membrane Permeable-Phenotype (%) [3, 9]: 11% and 9%
- Population Mitochondria Different-Phenotype (%) [3, 9]: 8%
- Population Mitotic Cells (%) [3, 9]: 13% and 10%
- Population Normal (%) [3, 9]: 97% and 95%
- Population Pyknosed Nuclei (%) [3, 9]: 9%
- Population Tubulin-Different-Phenotype (%) [3, 9]: 7% and 6%
- Total Cell Count [3, 9]: 453 and 203
